Screening results as filed in PubChem.
This is one part of a sample in which hits are shown more often than they occur.
Lmaj promast = Leishmania major promastigote growth inhibition | Leishmania major promastigotes, resazurin fluorescence viability | actives 9% (n = 200,000) | inhibition, % at 10 µM;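 also: promastigotes grown with compound for 44 hours at 28 °C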
Avidin fluor = compound fluoresces at 488/530 nm on avidin beads | compound fluorescence 488/530 nm, flow cytometry; active compounds read high | fluorescence (KMESF) at 10 µM | actives 0.38% (n = 220,000); in the data active = fluorescence above about 47
GSH bead fluor = compound fluoresces at 488/530 nm on GSH beads; GSH beads flow cytometry, compound fluorescence 488/530 nm; active compounds read high; fluorescence (KMESF) at 10 µM; actives 0.25% (n = 190,000); AID 1776; in the data active = fluorescence above about 89;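 also: glutathione beads carrying GST-tagged Bcl family fusion proteins plus one bare bead set; values are compound well signal with DMSO vehicle wells as background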
ABCB1 block = human ABCB1 inhibition, ABCG2 as counter-screen. inhibition, % at 6.6 µM. actives 0.067% (n = 190,000). P08183. CCRF-Adr cells, JC-1 efflux, flow cytometry. AID 1326; in the data active = inhibition above about 40%;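 also: 0% = vehicle and 100% = reference inhibitor; higher value means more JC-1 retained so stronger ABCB1 efflux block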
PKD1 kinase inh = PKD1 (human) kinase inhibition; PKD1 kinase fluorescence polarization assay; inhibition, % (test concentration not listed); actives 0.056% (n = 200,000); AID 797
ABCG2 block = human ABCG2 inhibition, ABCB1 as counter-screen | Q9UNQ0 | IgMXP3 cells, JC-1 efflux, flow cytometry | inhibition, % at 6.6 µM | actives 0.1% (n = 190,000);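 active = inhibition above 80%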;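 also: 0% = DMSO and 100% = nicardipine control wells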
Target sequence (Q9UNQ0 whole entry, looked up): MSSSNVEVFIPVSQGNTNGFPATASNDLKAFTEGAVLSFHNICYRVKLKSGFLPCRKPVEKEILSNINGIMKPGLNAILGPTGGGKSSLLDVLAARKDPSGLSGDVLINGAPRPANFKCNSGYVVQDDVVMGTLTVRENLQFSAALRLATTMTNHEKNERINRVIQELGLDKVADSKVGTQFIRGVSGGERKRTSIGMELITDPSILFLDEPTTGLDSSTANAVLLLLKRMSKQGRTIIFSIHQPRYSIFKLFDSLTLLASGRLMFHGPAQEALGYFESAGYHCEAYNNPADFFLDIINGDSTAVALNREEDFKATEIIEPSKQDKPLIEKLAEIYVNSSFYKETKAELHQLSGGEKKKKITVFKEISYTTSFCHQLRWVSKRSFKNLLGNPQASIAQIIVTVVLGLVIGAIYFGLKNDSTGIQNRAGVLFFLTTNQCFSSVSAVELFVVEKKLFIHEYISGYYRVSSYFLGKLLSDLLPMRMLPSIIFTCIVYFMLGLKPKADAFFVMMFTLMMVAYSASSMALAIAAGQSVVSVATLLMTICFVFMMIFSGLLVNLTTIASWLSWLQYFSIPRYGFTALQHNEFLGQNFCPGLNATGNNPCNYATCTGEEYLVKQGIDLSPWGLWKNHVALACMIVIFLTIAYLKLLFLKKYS
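Assay system – ABCG2 IgMXP3 and barcoded ABCB1 CCRF-Adr cell mix · Input – 3 million cells/mL in well · Reagent – JC-1 fluorescent substrate · Compound – single test compound dose, 6.6 µM final · Timing – 10 min exposure at 25 °C with rotation, no wash · Detection – flow cytometry of retained JC-1 fluorescence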
Numbers without * were called inactive; · = no result given; + = active, no number. Rule as the data show it, unless noted: active = inhibition above about 50%; inactive = the rest.

SMILES | Lmaj promast | Avidin fluor | GSH bead fluor | ABCB1 block | PKD1 kinase inh | ABCG2 block
O=C(Nc1ccc(Cl)c(Cl)c1)Nc1cc(S(=O)(=O)N2CCOCC2)ccc1N1CCCC1 | 69* | 3 | 4 | -1 | -11 | -3
Cc1ccc(C(C)C)c(OCc2ccc(C(=O)N/N=C/c3ccc(O)c(O)c3)cc2)c1 | 100* | 9 | 6 | -1 | -11 | -3
COc1ccc(-c2[nH]c(-c3ccc(C)cc3)nc2SCC(=O)NC2CCCC2)cc1 | 84* | 7 | 16 | 3 | 8 | 29
O=c1c(S(=O)(=O)c2ccc(Cl)cc2)cn(Cc2ccccc2)c2ccc(F)cc12 | 91* | 15 | 4 | 8 | -6 | -2
Cc1cc2nc(CCN(C(=S)NCC(C)C)C3CCCC3)[nH]c2cc1C | 72* | 11 | 14 | 1 | 4 | 5
O=c1c2c(nc3cc(-c4ccc(F)cc4)[nH]n13)CCCC2 | 21 | 19 | 10 | -7 | -4 | -4
CCCC(=O)NC(c1ccccc1Cl)c1c(O)ccc2ccccc12 (centres undefined) | 100* | 5 | 6 | 1 | -16 | 5
CSc1cccc(CN2CCN(CCC(C)C)C(CCO)C2)c1 (centres undefined) | 79* | 0 | 14 | 4 | -2 | 8
CN1\C(=C/C=C/C=C/C=[N+](C)C)C(C)(C)c2ccccc21 | 98* | 8 | 10 | 1 | -7 | 0
Cc1ccc(CNC(=O)C(=O)NCC2OCCN2C(=O)c2ccc3c(c2)OCO3)cc1 (centres undefined) | 2 | 6 | 19 | 3 | 10 | 7
Cc1ccccc1Cn1nc(C)c(NC(=O)c2cc3nc(-c4ccco4)cc(C(F)(F)F)n3n2)c1C | 33 | 8 | 12 | 20 | 10 | 47
COC(=O)C(CCSC)NC(=O)c1cc2c(n(-c3ccc(C)cc3)c1=O)CCCC2=O (centres undefined) | 48 | 13 | 12 | 1 | -4 | 4
O=C(COC(=O)c1ccc([N+](=O)[O-])s1)NCc1ccccc1 | 12 | 14 | 12 | 1 | -6 | 13
COc1ccccc1NC(=O)c1ccc(NC(=O)CN2CCN(C(=O)c3ccco3)CC2)cc1 | -1 | 6 | 10 | 0 | 0 | 5
OCC1(Cc2cccc(C(F)(F)F)c2)CCN(Cc2cc3ccccc3o2)CC1 | 84* | 11 | 14 | 1 | 0 | 2
CCC1CSC(Nc2ccc(C(=O)/C=C/c3cccc(C)c3)cc2)=N1 (centres undefined) | 14 | 8 | 13 | 1 | 5 | 36
O=c1c2sc3nc(N4CCOCC4)c4c(c3c2ncn1-c1ccccc1)CCCC4 | 40 | 9 | 21 | 7 | 9 | 12
CC(C)CSC1=NSC2=NC(=O)/C(=C\c3coc4ccccc4c3=O)C(=N)N12 | -13 | 11 | 70 | 134* | -11 | +
CCCn1c(=O)c(C#N)cn(C2CC2)c1=O | · | 7 | · | · | · | ·
CCN(c1ccccc1)S(=O)(=O)c1ccc(Cl)c(NC(=O)CSc2n[nH]c(N)n2)c1 | -3 | 11 | 12 | 1 | -10 | 3
CCOC(=O)CNC(=O)COc1ccc(Cl)cc1Br | -6 | 15 | 36 | 3 | 5 | 61
CCN(CC)CCCN(Cc1cc2cc3c(cc2[nH]c1=O)OCCO3)C(=O)Nc1ccccc1 | 10 | 54* | 14 | 1 | -8 | 3
O=C(NC(=S)Nc1cccc(Cl)c1N1CCCCC1)c1ccc2c(c1)OCCO2 | 97* | 16 | 9 | 0 | -7 | -4
CCc1ccc(OCCOCC(O)CN2CCN(Cc3ccc(Cl)cc3)CC2)cc1 (centres undefined) | 96* | 7 | 7 | 1 | -1 | 0
C#CCOCCOCCOCCNc1nc(N2CCN(C(=O)Cn3cc(CCCN=C(N)N)nn3)CC2)nc(N2CCN(C(=O)[C@H]([C@@H](C)CC)n3cc(CCCN=C(N)N)nn3)CC2)n1 | -5 | 11 | 19 | 1 | 0 | -5
CC(C)Cn1c(N)c(C(=O)COC(=O)c2ccc(Cl)cc2)c(=O)n(C)c1=O | 18 | 13 | 12 | 1 | 4 | 5
Cc1ccc(Cl)cc1NC(=S)N(Cc1ccccc1)Cc1cccnc1 | 99* | 10 | 15 | 1 | 4 | 1
CCCNC(=O)COC(=O)CCC(=O)c1cccs1 | 57* | 7 | 9 | 0 | -7 | 8
N#CCCN(CCN1CCCC1)S(=O)(=O)c1ccc(-c2ccc([N+](=O)[O-])cc2)cc1 | 93* | 21 | 11 | 0 | -2 | 1
Cc1ccnc2ccc(-c3nc4ccccc4o3)cc12 | 37 | 7 | 30 | 0 | -9 | 11
